{"source": "PubChem BioAssay AID743256", "about": "(The Scripps Research Institute Molecular Screening Center, 2014)", "note": "Out of some 2,900 compounds screened, about 1,300 (45%) were called active. So high a share suggests a set chosen from earlier hits. A selection follows. A number with no mark means an inactive call.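 How the source made its calls: active means mean inhibition over the triplicate runs exceeds the activity threshold set in the earlier primary screen (cut at about 20% in these data); inactive means the rest.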", "data": [{"target": "Disintegrin and metalloproteinase domain-containing protein 10 (Homo sapiens) (UniProt O14672)", "sequence (O14672 214-748 limits assumed)": "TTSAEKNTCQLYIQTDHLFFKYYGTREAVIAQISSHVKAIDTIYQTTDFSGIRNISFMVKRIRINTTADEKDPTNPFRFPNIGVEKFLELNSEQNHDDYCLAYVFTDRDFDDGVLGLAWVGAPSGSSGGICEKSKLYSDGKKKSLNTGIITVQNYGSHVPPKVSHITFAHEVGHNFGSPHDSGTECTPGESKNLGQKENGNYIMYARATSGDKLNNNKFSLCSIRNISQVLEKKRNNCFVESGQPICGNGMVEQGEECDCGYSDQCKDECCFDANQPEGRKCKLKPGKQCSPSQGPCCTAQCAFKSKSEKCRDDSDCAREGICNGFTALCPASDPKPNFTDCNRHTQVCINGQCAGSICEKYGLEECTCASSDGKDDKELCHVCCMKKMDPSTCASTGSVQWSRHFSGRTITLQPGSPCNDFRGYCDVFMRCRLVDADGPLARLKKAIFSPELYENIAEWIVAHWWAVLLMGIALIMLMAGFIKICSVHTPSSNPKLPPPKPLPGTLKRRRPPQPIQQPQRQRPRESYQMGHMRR", "experiment": "ADAM10 inhibitors, counter-screen for ADAM17 exosite inhibitor project, biochemical, FRET, human ADAM10 (AID 743256);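 further: 0% = DMSO wells and 100% = marimastat wells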", "conditions": "recombinant ADAM10, EDANS/DABCYL FRET peptide cleavage, 3 h; at 6.95 µM; active compounds read high", "procedure,_shortened": "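Assay system: ADAM10 enzyme, biochemical assay | Amount: Enzyme 2X stock at 20 nM | Timing: Compound–enzyme preincubation 30 min, then 3 h substrate cleavage, both 25 °C | Measured by: EDANS fluorescence, excitation 359 nm, emission 460 nm | Control set: 1 µM marimastat (high) and DMSO (low)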", "values": [{"smiles": "O=C1/C(=C\\c2ccsc2)NC(=S)N1c1ccccc1", "inhibition": "10.1%"}, {"smiles": "Cc1sc2nc(SCC(=O)c3ccc(O)c(O)c3)n(Cc3ccco3)c(=O)c2c1C", "inhibition": "16.8%"}, {"smiles": "CC[C@@]12C(=O)N(c3ccccc3)C(=O)N1[C@H](c1ccc(Br)cc1)[C@@H]1C(=O)N(C(C)(C)C)C(=O)[C@@H]12", "inhibition": "6.71%"}, {"smiles": "S=C(NCc1ccc(Cl)cc1)NC12CC3CC(CC(C3)C1)C2", "inhibition": "22.6% (active)"}, {"smiles": "Cc1cc(C)cc(NC(=S)NCCc2c[nH]c3ccccc23)c1", "inhibition": "14%"}, {"smiles": "CC(C)(C)c1ccc(S(=O)(=O)NCC2CCN(C(=O)C(=O)c3cc4ccccc4o3)CC2)cc1", "inhibition": "24.1% (active)"}, {"smiles": "COC(C(=O)Nc1ccc(S(=O)(=O)Nc2ccc(C)c(C)c2)cc1)c1ccccc1", "note": "(centres undefined)", "inhibition": "29.4% (active)"}, {"smiles": "O=C(c1ccccc1)N1CCN(c2ccc([N+](=O)[O-])c(NCc3ccco3)c2)CC1", "inhibition": "14.8%"}, {"smiles": "COc1cc(C2CC(=O)N3CN(Cc4ccccc4)CSC3=C2C#N)ccc1OCc1ccccc1", "note": "(centres undefined)", "inhibition": "26.5% (active)"}, {"smiles": "CC1(C)C=Cc2c(ccc3c2OC[C@@H](c2ccc(O)cc2O)C3)O1", "inhibition": "24.2% (active)"}, {"smiles": "O=C(Cc1ccc(Cl)c(Cl)c1)Nc1ccc(SC(F)F)cc1", "inhibition": "43.3% (active)"}, {"smiles": "O=C(OCc1ccc(-c2ccccc2)cc1)c1cccc(O)c1", "inhibition": "22.9% (active)"}, {"smiles": "O=C(COC(=O)CCCSc1nc2ccccc2[nH]1)Nc1ccc(Oc2ccccc2)cc1", "inhibition": "39.3% (active)"}, {"smiles": "O=C(COC(=O)c1ccccc1)Nc1ccccc1Sc1ccccc1", "inhibition": "20.3% (active)"}, {"smiles": "O=C(CSc1nnc(Nc2ccccc2)s1)Nc1cccnc1Cl", "inhibition": "10.6%"}, {"smiles": "CCOc1ccc(Nc2nc(Cc3nnc(SCC(=O)c4ccc(C)cc4)o3)cs2)cc1", "inhibition": "17.9%"}, {"smiles": "CC1(Cc2cccc(C#N)c2)C(=O)Nc2ccc(-c3cccc(C(F)(F)F)c3)cc21", "note": "(centres undefined)", "inhibition": "36.6% (active)"}, {"smiles": "C=CCOc1ccccc1/C=N/NC(=O)Cc1ccccc1", "inhibition": "-0.63%"}, {"smiles": "N#C/C(=C/c1ccc(N2CCCCC2)o1)C(=O)NCCc1c[nH]c2ccccc12", "inhibition": "23.4% (active)"}, {"smiles": "Cn1nc(C(F)(F)F)c(C(=O)Nc2cccc(C(F)(F)F)c2)c1SCc1ccc(Cl)cc1", "inhibition": "37.8% (active)"}, {"smiles": "CCOC(=O)c1cccc(NC(=O)CN(C)S(=O)(=O)c2ccc(-c3cocn3)s2)c1", "inhibition": "4.04%"}, {"smiles": "COc1ccc(S(=O)(=O)N2CCN(C(C)C(=O)Nc3ccc(C(C)C)cc3)CC2)cc1", "note": "(centres undefined)", "inhibition": "20.5% (active)"}, {"smiles": "Cc1ccc(/C=N/NC(=O)CSc2nc3ccccc3o2)cc1", "inhibition": "5.15%"}, {"smiles": "CCn1c(Cc2cccs2)nnc1SCC(=O)c1ccc(C)cc1", "inhibition": "2.71%"}, {"smiles": "COc1cccc(CNc2nc(C(F)(F)F)nc3ccccc23)c1", "inhibition": "8.29%"}, {"smiles": "Cc1ccc(-c2n[nH]c(=S)n2/N=C/c2cc3c(cc2[N+](=O)[O-])OCO3)cc1", "inhibition": "4.16%"}, {"smiles": "CCN1C(=O)C(CC(=O)Nc2cc(C)ccc2C)SC1=Nc1ccc(S(N)(=O)=O)cc1", "note": "(centres undefined)", "inhibition": "5.34%"}, {"smiles": "CN(C)c1ccc(NC(=O)NC2CCCCN(Cc3ccc(Cl)cc3)C2=O)cc1", "note": "(centres undefined)", "inhibition": "1.4%"}, {"smiles": "C=CC(COCc1ccccc1)N(CC(=O)OC)S(=O)(=O)c1cc(Br)ccc1OC", "note": "(centres undefined)", "inhibition": "13.2%"}, {"smiles": "COc1ccc([C@@H]2[C@@H]3C(=O)N(C(C)(C)C)C(=O)[C@@H]3[C@]3(Cc4ccccc4)C(=O)N(c4cccc(Br)c4)C(=O)N23)cc1", "inhibition": "28.6% (active)"}, {"smiles": "COc1ccc(-c2cc(C3CCN(c4ncccc4[N+](=O)[O-])CC3)[nH]n2)cc1", "inhibition": "27.1% (active)"}, {"smiles": "Cc1ccc(C(=O)Nc2ccc(C)c(S(=O)(=O)N(C)C)c2)s1", "inhibition": "19.2%"}, {"smiles": "Cc1ccc(S(=O)(=O)N2CCN(C(=O)COC(=O)c3c(C)cc(C)cc3C)CC2)c(C)c1", "inhibition": "18.9%"}, {"smiles": "C=CCC[C@@H](Cc1ccc(F)cc1)C(=O)OC[C@H](Cc1c[nH]c2ccccc12)NC(=O)[C@@H](CC=C)CC(=O)N(CCO)Cc1ccccc1", "inhibition": "35.2% (active)"}]}]}
